For data set [1], the system named is Caco-2. As to the kind of experiment: Activation of IBABP gene expression in human Caco-2 cells at 25 uM after 6 days by RT-PCR. Type of data set: functional, cell-based. In outline: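 Caco-2 cells grown in high-glucose DMEM/15% heat-inactivated FBS, medium changed every 3 days; 23 days post-confluence treated with ligands in DMEM with 15% charcoal-stripped FBS for 6 days. SYBR green real-time QPCR, ΔΔCt normalized to cyclophilin, fold vs vehicle; N = 2.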

The target in data set [2] is T1, Bile acid receptor (Homo sapiens) (UniProt Q96RI1).
T1 sequence (whole entry): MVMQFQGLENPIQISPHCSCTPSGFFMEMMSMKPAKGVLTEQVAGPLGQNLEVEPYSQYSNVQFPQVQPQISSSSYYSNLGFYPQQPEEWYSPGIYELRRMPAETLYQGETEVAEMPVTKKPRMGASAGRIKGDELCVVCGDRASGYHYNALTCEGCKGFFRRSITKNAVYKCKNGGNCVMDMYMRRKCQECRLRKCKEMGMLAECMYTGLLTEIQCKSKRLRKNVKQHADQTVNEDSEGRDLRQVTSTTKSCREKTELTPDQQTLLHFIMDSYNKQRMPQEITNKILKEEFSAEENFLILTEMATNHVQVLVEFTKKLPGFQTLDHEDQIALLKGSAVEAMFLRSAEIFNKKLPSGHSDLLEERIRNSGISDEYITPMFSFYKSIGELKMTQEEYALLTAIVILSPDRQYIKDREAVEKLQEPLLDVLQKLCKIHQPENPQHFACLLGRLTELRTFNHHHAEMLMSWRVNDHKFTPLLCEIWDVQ
As to the kind of experiment: Activation of human FXR expressed in HEK293 cells by GAL4 activation assay. Type of data set: cell-based. In outline:
(§1)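 HEK293 cells in DMEM/10% super-stripped FBS, 4.0 × 10^4/well, calcium-phosphate transfected with UAS-luciferase (50 ng), GAL4-hFXR or GAL4-hPXR LBD fusion (15 ng), β-galactosidase (10 ng); ligands (5, 20, 50 µM) added 6-8 h later in delipidated medium, harvested 14-16 h later. Luciferase normalized to β-gal, fold over ethanol vehicle; triplicates.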

Data set [3] deals with T2, Nuclear receptor subfamily 1 group I member 2 (Homo sapiens, UniProt O75469).
T2 sequence (O75469 whole entry): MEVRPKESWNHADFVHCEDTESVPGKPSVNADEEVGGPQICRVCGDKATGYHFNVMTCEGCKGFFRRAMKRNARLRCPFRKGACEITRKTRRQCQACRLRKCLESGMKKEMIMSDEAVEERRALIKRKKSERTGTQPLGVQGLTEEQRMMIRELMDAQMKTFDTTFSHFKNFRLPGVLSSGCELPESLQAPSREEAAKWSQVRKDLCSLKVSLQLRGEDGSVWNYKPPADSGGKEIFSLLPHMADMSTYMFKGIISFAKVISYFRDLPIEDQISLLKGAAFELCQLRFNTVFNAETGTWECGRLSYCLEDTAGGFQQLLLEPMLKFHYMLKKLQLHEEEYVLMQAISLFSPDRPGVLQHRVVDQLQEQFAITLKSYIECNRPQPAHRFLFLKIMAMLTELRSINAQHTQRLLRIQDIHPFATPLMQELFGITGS
The data set can be described thus: Activation of human PXR expressed in HEK293 cells at 50 uM by GAL4 activation assay relative to control. It counts as cell-based. Particulars: hek293, 50 µM. In outline: as §1

For data set [4], the system named is Huh-7. The data set can be described thus: Activation of BSEP gene expression in human Huh7 cells at 20 uM after 18 hrs by RT-PCR. It counts as functional, cell-based. Summed up: (§2)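 Huh7 cells seeded 2 × 10^5/well in high-glucose DMEM/10% FBS; next day ligands added in low-glucose DMEM with 5% charcoal-stripped FBS, 18 h. RNA harvested, SYBR green real-time QPCR, ΔΔCt normalized to cyclophilin, fold vs vehicle; N = 3, mean ± SD.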

For data set [5], the system named is HepG2. The data set can be described thus: Activation of SHP gene expression in human HepG2 cells at 10 uM after 18 hrs by RT-PCR. It counts as functional, cell-based. Summed up:
(§3)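 HepG2 cells seeded 3 × 10^5/well in M199 with 10% FBS and 25 mM HEPES; after 24 h, medium replaced with ligand-containing medium, 18 h. Total RNA isolated; real-time QPCR with SYBR green (12.5 ng cDNA, 150 nM primers); ΔΔCt method normalized to cyclophilin, fold change vs vehicle-treated cells; N = 3, mean ± SD.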

Data set [6] has as its system Huh-7. As to the kind of experiment: Activation of SHP gene expression in human Huh7 cells at 20 uM after 18 hrs by RT-PCR. It counts as functional, cell-based. In outline:
as §2

In data set [7] the target is T2, Nuclear receptor subfamily 1 group I member 2. The data set can be described thus: Activation of human PXR expressed in HEK293 cells at 20 uM by GAL4 activation assay relative to control. Particulars: hek293, 20 µM. It counts as cell-based. In outline: as §1
Data set [8] has as its target T3, G-protein coupled bile acid receptor 1 (Homo sapiens) (UniProt Q8TDU6).
T3 sequence (whole entry): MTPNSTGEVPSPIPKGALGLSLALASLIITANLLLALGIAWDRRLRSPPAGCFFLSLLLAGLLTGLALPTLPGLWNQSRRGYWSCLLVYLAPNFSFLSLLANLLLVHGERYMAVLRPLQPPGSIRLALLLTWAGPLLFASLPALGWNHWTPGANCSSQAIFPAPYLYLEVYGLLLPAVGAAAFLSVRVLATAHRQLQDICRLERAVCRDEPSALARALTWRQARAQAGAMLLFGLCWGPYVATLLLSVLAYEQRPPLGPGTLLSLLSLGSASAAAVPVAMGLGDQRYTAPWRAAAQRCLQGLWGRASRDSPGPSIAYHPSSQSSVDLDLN
As to the kind of experiment: Activation of TGR5 expressed in HEK293 cells assessed as elevation of cAMP production at 100 uM relative to control. It counts as functional, cell-based. In outline:
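HEK293 seeded 0.5 × 10^6 cells/well and transfected 24 h later with TGR5 vector or empty vector. After 2 days, cells were exposed 30 min at 37 °C in fresh medium with 0.2 mM IBMX. Intracellular cAMP was measured by kit after lysis and expressed over vehicle; N = 2.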
(In general: Changes in cAMP serve as a functional read-out for many G protein-coupled receptors.)

Data set [9] has as its system Caco-2. As to the kind of experiment: Activation of IBABP gene expression in human Caco-2 cells at 1 uM after 6 days by RT-PCR. Type of data set: functional, cell-based. In outline: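 Caco-2 grown in high-glucose DMEM with 15% heat-inactivated FBS, medium changed every 3 days. Treated 23 days postconfluence for 6 days in medium with 15% charcoal-stripped heat-inactivated FBS. RNA was read by SYBR green real-time QPCR, ΔΔCt normalised to cyclophilin, and expressed relative to vehicle; N = 2.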

In data set [10] the test system is Huh-7. As to the kind of experiment: Activation of SHP gene expression in human Huh7 cells at 1 uM after 18 hrs by RT-PCR. It counts as functional, cell-based. In outline: (§4)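 Huh7 seeded 2 × 10^5 cells/well in high-glucose DMEM with 10% FBS. Next day, ligands were added in low-glucose DMEM with 5% charcoal-stripped FBS for 18 h. RNA was read by SYBR green real-time QPCR, ΔΔCt normalised to cyclophilin, and expressed as fold over vehicle; N = 3.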

The subject of data set [11] is HepG2. As to the kind of experiment: Activation of BSEP gene expression in human HepG2 cells at 1 uM after 18 hrs by RT-PCR. It counts as functional, cell-based. Summed up:
(§5)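 HepG2 seeded 3 × 10^5 cells/well in M199 with 10% FBS, penicillin/streptomycin and 25 mM HEPES. After 24 h, medium was replaced with ligand-containing medium for 18 h. Total RNA was isolated and analysed by SYBR green real-time QPCR (12.5 ng cDNA, 150 nM primers). Values were derived by ΔΔCt against cyclophilin, as fold over vehicle; N = 3.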

Data set [12] has as its system HepG2. As to the kind of experiment: Decrease in CYP7A1 gene expression in human HepG2 cells at 1 uM after 18 hrs by RT-PCR. Type of data set: functional, cell-based. Summed up: as §5
Data set [13] concerns Huh-7. The data set can be described thus: Activation of BSEP gene expression in human Huh7 cells at 1 uM after 18 hrs by RT-PCR. Type of data set: functional, cell-based. Summed up: as §4
The subject of data set [14] is HepG2. As to the kind of experiment: Decrease in CYP7A1 gene expression in human HepG2 cells at 25 uM after 18 hrs by RT-PCR. It counts as functional, cell-based. In outline: as §3
For data set [15], the system named is HepG2. As to the kind of experiment: Activation of BSEP gene expression in human HepG2 cells at 25 uM after 18 hrs by RT-PCR. It counts as functional, cell-based. In outline:
as §3

The test system of data set [16] is HepG2. As to the kind of experiment: Activation of SHP gene expression in human HepG2 cells at 25 uM after 18 hrs by RT-PCR. It counts as functional, cell-based. In outline:
as §3

The target of data set [17] is T1, Bile acid receptor (Homo sapiens). The data set can be described thus: Activation of human FXR at 50 uM by FXRE TK-luciferase reporter gene assay relative to control. In outline: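 HEK293 cells calcium-phosphate cotransfected with full-length hFXR and hRXRα (15 ng each) plus FXREx3-TK-luc reporter (three copies of mouse IBABP IR-1) and β-galactosidase; bile acids 50 µM added in delipidated medium 6-8 h later, harvested 14-16 h later; luciferase normalized to β-gal; N = 3.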
In general terms: In a reporter assay the amount or activity of a reporter protein is the signal.

Activity calls are given as the source filed them. The calls are words filed in the database; no cut-off is given here.

Consider `C[C@@H](CCC(=O)O)[C@@H]1CC[C@H]2[C@@H]3CC[C@H]4C[C@@H](O)CC[C@@]4(C)[C@H]3CC[C@]21C`, for which, in the data set with Caco-2 [1], the result was inactive. Besides, the Activity entry in data set [2] is “Dose-dependent effect”; in [3], “Active”; in data set [7], “Active”. Moreover, the result in the data set with Huh-7 [4], with HepG2 [5] and in the data set on Huh-7 [6] was Active.
As to `C=C[C@@]1(C)CC(=O)[C@]2(O)[C@@]3(C)[C@@H](O)CCC(C)(C)[C@@H]3[C@H](O)[C@H](OC(C)=O)[C@@]2(C)O1`, the Fold change in [8] worked out at 16.5.
As to `CC(C)c1onc(-c2c(Cl)cccc2Cl)c1COc1ccc(/C=C/c2cccc(C(=O)O)c2)c(Cl)c1`, the outcome with Caco-2 [9], with Huh-7 [10], in the data set with HepG2 [11], with HepG2 [12] and with Huh-7 [13] was Active.
As to `C[C@H](CCC(=O)O)[C@H]1CC[C@H]2[C@@H]3[C@@H](O)C[C@@H]4C[C@H](O)CC[C@]4(C)[C@H]3CC[C@]12C`, the result with Caco-2 [1] was inactive. Moreover, the result in the data set with HepG2 [14] was Active.
Turning to `C[C@H](CCC(=O)O)[C@H]1CC[C@H]2[C@@H]3[C@H](O)C[C@@H]4C[C@H](O)CC[C@]4(C)[C@H]3CC[C@]12C` [CHENODIOL], the result in the data set with Caco-2 [1], in the data set on Huh-7 [4], in the data set on Huh-7 [6], in the data set with HepG2 [15], in the data set on HepG2 [16] and with HepG2 [14] was Active. The outcome in data set [3] and in data set [7] was Active.
In the case of `C[C@H](CCC(=O)O)[C@H]1CC[C@H]2[C@@H]3CC[C@@H]4C[C@H](O)CC[C@]4(C)[C@H]3CC[C@]12C` [LITHOCHOLIC ACID], in the data set on Caco-2 [1], the result was inactive. Further, the Activity entry in [2] was “Dose-dependent effect”; in [3] it was “Active”; in data set [7] it was “Active”. The outcome (in the data set with Huh-7 [4]; in [17]; in the data set with Huh-7 [6]) was Active.
